The text below walks through data of ChEMBL document CHEMBL5370647 (J Med Chem, 2023).

For data set [1], the system named is Mycobacterium tuberculosis. Description: Antitubercular activity against non-replicating Mycobacterium tuberculosis H37Rv expressing luxCDAB assessed as inhibition of bacterial growth incubated for 7 days under hypoxia conditions followed by incubation in normoxia conditions for 5 days by luminescence based analysis. Format: functional. As to conditions: 288 h, time 12 day.

The target in a further data set is T1, TGF-beta receptor type-1 (Homo sapiens, UniProt P36897).
T1 sequence (P36897 whole entry): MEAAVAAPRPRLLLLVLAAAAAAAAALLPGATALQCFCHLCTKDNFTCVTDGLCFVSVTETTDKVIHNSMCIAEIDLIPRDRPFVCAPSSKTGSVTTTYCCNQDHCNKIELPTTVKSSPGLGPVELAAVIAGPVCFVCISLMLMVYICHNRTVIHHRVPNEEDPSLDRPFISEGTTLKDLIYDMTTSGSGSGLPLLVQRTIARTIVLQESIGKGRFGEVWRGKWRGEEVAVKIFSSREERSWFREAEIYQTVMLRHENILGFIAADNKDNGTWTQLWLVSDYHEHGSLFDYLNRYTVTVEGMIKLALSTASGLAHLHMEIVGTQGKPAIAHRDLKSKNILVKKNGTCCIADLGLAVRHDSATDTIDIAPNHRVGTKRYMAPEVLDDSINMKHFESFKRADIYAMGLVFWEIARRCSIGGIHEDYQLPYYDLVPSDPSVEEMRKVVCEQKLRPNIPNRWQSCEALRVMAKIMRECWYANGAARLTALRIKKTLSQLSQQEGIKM
The data set is described as follows: Binding affinity to wild type human partial length TGFBR1 (D179 to M503 residues) expressed in bacterial expression system by KINOMEscan assay.

Data set [2] can be described thus: Metabolic stability of the compound in CD-1 mouse liver microsomes assessed as parent compound remaining at 5 uM preincubated for 5 mins followed by NADPH addition and measured after 30 mins by LC-TOF/MS analysis. The format is ADME, Microsome. Conditions: time 35 min, read-out: Stability. The method, boiled down: (§1)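 Mouse liver microsomes incubated with compound in the presence of NADPH. Read-out is % parent compound remaining after 30 min.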

A short description of data set [3]: Metabolic stability of the compound in CD-1 mouse liver microsomes at 5 uM by LC-TOF/MS analysis. Format: ADME, Microsome. In a few lines: as §1
Data set [4] can be described thus: AUC(last) in CD-1 mouse at 10 mg/kg, po by LC/MS/MS analysis. More on the design: dose 10 mg/kg, route po. Conditions: in vivo. Format: ADME, organism-based. In a few lines:
(§2)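 CD1 mice dosed orally at 10 mg/kg (snapshot PK study). Plasma levels followed over 5 h by LC/MS/MS. T1/2, Cmax and AUC_last derived from the plasma profile.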

Data set [5] in a line: Half life in CD-1 mouse at 10 mg/kg, po by LC/MS/MS analysis. The format is ADME, organism-based. As to conditions: in vivo. The method, boiled down: as §2
Data set [6] in a line: Cmax in CD-1 mouse at 10 mg/kg, po by LC/MS/MS analysis. Format: ADME, organism-based. More on the design: dose 10 mg/kg, route po. As to conditions: in vivo. The method, boiled down:
as §2

Data set [7] is described as follows: Oral bioavailability in CD-1 mouse at 10 mg/kg by LC/MS/MS analysis. Format: ADME, organism-based. As to conditions: in vivo. In a few lines:
(§3)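 Full PK study in CD1 mice at 10 mg/kg given by oral, intravenous and intraperitoneal routes. Plasma levels monitored over 8 h by LC/MS/MS.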

Data set [8] is described as follows: Volume of distribution in CD-1 mouse at 10 mg/kg by LC/MS/MS analysis. The format is ADME, organism-based. Conditions: in vivo. In a few lines: as §3
The nature of data set [9]: Bioavailability in CD-1 mouse at 10 mg/kg, ip by LC/MS/MS analysis. The format is ADME, organism-based. As to conditions: in vivo. The method, boiled down: as §3
Data set [10] deals with Mycobacterium tuberculosis. The data set is described as follows: Antitubercular activity against RIF/INH-tolerant persistent Mycobacterium tuberculosis H37Rv assessed as reduction of viable bacteria at 4.9 uM incubated for 14 days followed by drug wash-out and measured after 21 days. Format: functional, organism-based. As to conditions: time 14.0 day. The method, boiled down: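 Static at 37 °C for 14 days, washed twice, resuspended in fresh 7H9 and recovered for 28 days. CFU plated 21 and 28 days after drug removal.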

The test system of data set [11] is Mycobacterium tuberculosis. Description: Antitubercular activity against Mycobacterium tuberculosis H37Rv constitutively expressing GFP assessed as inhibition of bacterial growth at 20 uM incubated for 7 days by fluorescence based analysis. As to conditions: 168 h, time 7 day. The format is functional.
For data set [12], the system named is Mycobacterium tuberculosis. Description: Antitubercular activity against replicating Mycobacterium tuberculosis H37Rv constitutively expressing GFP assessed as inhibition of bacterial growth under normoxia conditions incubated for 3 weeks by spot assay. The format is functional. As to conditions: 504 h.
For data set [13], the system named is Mycobacterium tuberculosis. The data set is described as follows: Antitubercular activity against non-replicating Mycobacterium tuberculosis H37Rv constitutively expressing GFP assessed as inhibition of bacterial growth incubated for 7 days under hypoxic condition followed by incubation in aerobic conditions for 1 to 5 days by spot assay. Conditions: time 8-12 day. The format is functional.

Values after ≈ are worked out from the molar mass of the structure shown. Active and inactive are the calls of the source. The rule behind the calls is not given here. Where only a bound is given, the exact number is not on record here.

On to `Cc1cccc(-c2nc(Nc3ccc4nn(C)nc4c3)c3ccccc3n2)n1`, for which, in [1], the MIC50 is less than 0.3 µM and the MIC90 was determined as 0.3 µM (≈ 0.11 µg/mL). On TGF-beta receptor type-1, this compound came in with a Kd of more than 10000 nM. In addition, in data set [2], the remaining at 0.5 h, 5 µM was 30%. The Stability result in data set [3] was “Stable”. For the same compound, the AUClast in data set [4] amounted to 440 ng·h/mL. In data set [5], the t1/2 stood at 4.6 h. The same compound displayed a maximum concentration (Cmax) in data set [6] of 150 ng/mL.

In the case of `Cc1cccc(-c2nc(Nc3ccncc3)c3ccn(C)c3n2)n1`, in data set [7], the bioavailability stood at 25%. In addition, in data set [1], the MIC50 is less than 1 µM and the MIC90 was less than 1 µM. Moreover, in data set [2], the remaining at 0.5 h, 5 µM stood at 39%. Further, the Stability result in data set [3] was “Stable”. The AUClast in data set [4] was found to be 640 ng·h/mL. Also, the t1/2 in data set [5] was 1.9 h. Further, the peak concentration (Cmax) in data set [6] came out at 280 ng/mL. Besides, in data set [8], the Vd was determined as 4.65 L/kg. In data set [9], this compound came in with a bioavailability of 65%.

With `CC[C@@H](CO)NCCN[C@@H](CC)CO`, the result in [10] was inactive.

Regarding `Cc1cccc(-c2nc(Nc3ccc4c(c3)OCO4)c3ccccc3n2)n1`, in data set [1], the MIC50 was less than 0.3 µM and the MIC90 came to 1.3 µM (≈ 0.463 µg/mL). In addition, the remaining at 0.5 h, 5 µM in [2] amounted to 30%. The Stability entry in data set [3] is “Stable”. In data set [4], this compound showed an AUClast of 250 ng·h/mL. The t1/2 in data set [5] stood at 3.4 h. This compound also gave a Cmax in data set [6] of 75 ng/mL.

With `Cn1cncc1-c1ccc2ncnc(Nc3ccc(OCc4ccccc4)cc3)c2c1`, in data set [11], the inhibition at 20 µM was more than 90%. Besides, in [12], the MIC50 stood at 5 µM (≈ 2.04 µg/mL) and the MIC90 was 5 µM (≈ 2.04 µg/mL). Besides, in data set [13], the MIC90 was determined as 11 µM (≈ 4.48 µg/mL).

As for `Cc1cccc(-c2nc(Nc3ccncc3)c3ccccc3n2)n1`, in [11], the inhibition at 20 µM is more than 90%. Moreover, the figures for the MIC50 in [12] and in [1] were 16 µM (≈ 5.01 µg/mL) and less than 0.3 µM, respectively. The MIC90 in data set [12] worked out at 20 µM (≈ 6.27 µg/mL); in data set [13], 1 µM (≈ 0.313 µg/mL); in [1] it was 0.3 µM (≈ 0.094 µg/mL). Moreover, the Kd at TGF-beta receptor type-1 stood at 10 nM. Moreover, in data set [2], the remaining at 0.5 h, 5 µM amounted to 14%. Besides, the Stability entry in [3] is “Stable”. The AUClast in [4] was determined as 75 ng·h/mL. Also, the t1/2 in data set [5] worked out at 1.8 h. In data set [6], this compound displayed a Cmax of 60 ng/mL.

Consider `CN1CCN(Cc2cccc(-c3ccc4c(Nc5ccc(Oc6ccccc6)cc5)ccnc4c3)c2)CC1`, for which the inhibition at 20 µM in data set [11] is more than 90%. Further, the MIC90 in [12] is 11 µM (≈ 5.51 µg/mL); in [13], 6 µM (≈ 3 µg/mL).

With `Nc1nc(-c2ccccn2)c(-c2ccnc3ccccc23)s1`, the inhibition at 20 µM in [11] is more than 90%. In data set [12], the MIC50 came out at 13 µM (≈ 3.96 µg/mL) and the MIC90 is 20 µM (≈ 6.09 µg/mL). For the same compound, in [13], the MIC90 is more than 20 µM.
